Here are results for 16 compounds from ChEMBL document CHEMBL1152635, “Pyranonaphthoquinone derivatives of eleutherin, ventiloquinone L, thysanone and nanaomycin A possessing a diverse topoisomerase II inhibition and cytotoxicity spectrum” (2009).

Assay [1] addresses T1, Type II restriction enzyme XhoI (Xanthomonas vasicola) (UniProt Q9KVZ7).
T1 sequence (whole entry): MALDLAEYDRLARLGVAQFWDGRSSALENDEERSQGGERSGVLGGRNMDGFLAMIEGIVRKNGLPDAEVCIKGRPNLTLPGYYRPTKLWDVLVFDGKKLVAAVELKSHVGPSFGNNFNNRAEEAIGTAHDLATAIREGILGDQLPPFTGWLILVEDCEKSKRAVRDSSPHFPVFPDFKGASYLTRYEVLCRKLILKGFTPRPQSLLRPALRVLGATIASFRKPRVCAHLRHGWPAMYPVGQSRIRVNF
The experiment in a line: Inhibition of Xanthomonas vasicola XhoI assessed as pBSKS cleavage at 100 uM by endonuclease assay. The method, boiled down: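 Plasmid pBluescript with 1 unit XhoI in place of topoisomerase, using the relaxation protocol: 0.5 mM ATP, Tris-HCl/KCl/NaCl/EDTA/MgCl2/glycerol buffer pH 8.0, 1% DMSO, 37 °C for 60 min. The reaction was quenched with SDS/EDTA and treated with proteinase K. Products were resolved on 1% agarose in TBE.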

The test system of the next assay is Saccharomyces cerevisiae. Kind of assay: Growth inhibition of Saccharomyces cerevisiae BY4741 after 24 hrs. The following applies: for MIC50: BY4741, 24 h. The format is functional. Put shortly: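 BY4741 grown overnight at 30 °C in YPD and taken at log phase (~0.6 OD660/ml), then diluted into fresh YPD at 0.01 OD660/ml. Compounds were given in 1% DMSO at twofold steps from 1 to 128. Growth at 30 °C for 24 h was read as OD660 and normalised to a DMSO-only control. MIC50 (50% growth inhibition) was derived from relative growth versus log10 concentration.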

The target in assay [2] is DNA topoisomerase 2-alpha (Homo sapiens) (UniProt P11388). Kind of assay: Inhibition of human topoisomerase 2alpha-mediated kinetoplast DNA decatenation at 100 uM. The method, boiled down: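 Incubation was 60 min at 37 °C, then SDS stop and proteinase K (55 °C, 30 min). Samples ran on 1% agarose containing ethidium bromide. Activity was scored as the ratio of nicked plus supercoiled minicircles to kDNA.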
Chain of DNA topoisomerase 2-alpha (Homo sapiens) (P11388 whole entry): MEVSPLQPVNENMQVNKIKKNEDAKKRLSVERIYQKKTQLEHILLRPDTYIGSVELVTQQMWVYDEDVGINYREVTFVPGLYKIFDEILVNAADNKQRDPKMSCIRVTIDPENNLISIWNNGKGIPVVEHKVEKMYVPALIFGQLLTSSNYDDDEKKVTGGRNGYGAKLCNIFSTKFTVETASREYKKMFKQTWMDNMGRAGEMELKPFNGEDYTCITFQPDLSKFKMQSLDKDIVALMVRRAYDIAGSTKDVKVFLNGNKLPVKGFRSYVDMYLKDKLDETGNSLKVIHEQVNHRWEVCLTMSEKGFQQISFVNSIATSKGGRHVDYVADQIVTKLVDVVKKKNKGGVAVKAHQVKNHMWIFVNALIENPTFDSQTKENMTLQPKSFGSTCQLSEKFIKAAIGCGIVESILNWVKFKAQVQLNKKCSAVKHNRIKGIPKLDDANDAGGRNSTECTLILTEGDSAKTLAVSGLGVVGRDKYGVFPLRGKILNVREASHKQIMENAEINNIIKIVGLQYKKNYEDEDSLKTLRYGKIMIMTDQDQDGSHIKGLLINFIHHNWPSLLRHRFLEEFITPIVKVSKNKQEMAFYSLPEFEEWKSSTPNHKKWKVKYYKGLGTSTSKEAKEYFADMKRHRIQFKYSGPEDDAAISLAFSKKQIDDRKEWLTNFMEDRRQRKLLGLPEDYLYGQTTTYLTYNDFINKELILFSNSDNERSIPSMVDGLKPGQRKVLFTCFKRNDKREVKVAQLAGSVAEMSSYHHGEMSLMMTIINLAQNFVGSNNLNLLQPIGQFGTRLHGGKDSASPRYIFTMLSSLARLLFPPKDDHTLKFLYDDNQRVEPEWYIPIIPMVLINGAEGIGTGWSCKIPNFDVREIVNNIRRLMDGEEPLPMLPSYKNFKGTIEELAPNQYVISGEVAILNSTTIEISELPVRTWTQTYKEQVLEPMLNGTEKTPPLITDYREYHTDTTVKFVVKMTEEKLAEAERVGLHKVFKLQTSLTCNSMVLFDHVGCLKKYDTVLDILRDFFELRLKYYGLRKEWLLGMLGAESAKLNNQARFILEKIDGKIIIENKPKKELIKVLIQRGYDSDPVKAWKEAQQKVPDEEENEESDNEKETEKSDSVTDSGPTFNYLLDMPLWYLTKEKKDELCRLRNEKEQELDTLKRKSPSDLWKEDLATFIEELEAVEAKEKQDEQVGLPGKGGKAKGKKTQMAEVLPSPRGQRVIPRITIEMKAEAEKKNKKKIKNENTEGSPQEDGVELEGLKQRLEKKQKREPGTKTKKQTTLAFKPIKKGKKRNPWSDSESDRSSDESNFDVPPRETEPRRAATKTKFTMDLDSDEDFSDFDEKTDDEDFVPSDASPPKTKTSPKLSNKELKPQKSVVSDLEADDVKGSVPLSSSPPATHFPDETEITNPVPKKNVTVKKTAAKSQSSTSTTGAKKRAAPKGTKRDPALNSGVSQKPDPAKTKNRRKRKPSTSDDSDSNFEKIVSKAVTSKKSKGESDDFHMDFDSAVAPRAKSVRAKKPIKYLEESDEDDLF

In another assay the test system is Nucleic Acid. Kind of assay: Induction of DNA intercalation in pRYG DNA at 100 uM by agarose gel electrophoresis. Format: nucleic-acid assay.
Assay [3] deals with DNA topoisomerase 2-alpha (Homo sapiens) (UniProt P11388). The experiment in a line: Inhibition of human topoisomerase 2alpha-mediated relaxation of double-stranded pRYG DNA at 100 uM by agarose gel electrophoresis. Put shortly: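 Purified human topoisomerase IIα (3 units) was added last. Incubation was 37 °C for 60 min, quenched with 1% SDS/25 mM EDTA, then proteinase K. Products ran on 1% agarose in TBE without ethidium bromide and were stained afterward.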

Values after ≈ are worked out from the molar mass of the structure shown. Active and inactive are the calls of the source. The calls are words filed in the database; no cut-off is given here.

As for `C[C@@H]1CC2=C(C(=O)c3ccccc3C2=O)[C@H](C)O1`, the inhibition result in assay [1] was “inactive”. In the assay on Saccharomyces cerevisiae, the MIC result is “Active”. Moreover, the inhibition entry in assay [2] is “Active”. In the assay on Nucleic Acid, the outcome was inactive.

Regarding `C[C@H]1CC2=C(C(=O)c3ccccc3C2=O)[C@@H](C)O1`, the inhibition entry in assay [1] was “inactive”. For the same compound, in the assay on Saccharomyces cerevisiae, the MIC result is “Active”. Further, the inhibition entry in assay [2] is “Active”. The outcome in the assay on Nucleic Acid was inactive.

`C[C@H]1CC2=C(C(=O)c3ccccc3C2=O)[C@H](O)O1`: the inhibition entry in assay [1] was “inactive”. The MIC entry with Saccharomyces cerevisiae was “Active”. The inhibition result in assay [2] is “Active”. In addition, the outcome with Nucleic Acid was inactive.

On to `CC(C)Oc1cc(OC(C)C)c2c(c1)C(=O)C1=C(CO[C@@H](C)C1)C2=O`, for which the inhibition entry in assay [1] is “inactive”. Further, the inhibition entry in assay [3] and in assay [2] was “Active” each time. For the same compound, the outcome in the assay with Nucleic Acid was inactive.

Consider `COc1cc(O)c2c(c1)C(=O)C1=C(C2=O)[C@@H](C)O[C@@H](C)C1`, for which the inhibition result in assay [1] and in assay [3] was “inactive” throughout. Further, the MIC50 (as a rule, an inhibitory concentration at the 50% level, which refers to growth in some studies and to a panel of isolates in others) against Saccharomyces cerevisiae stood at 5 µM (≈ 1.44 µg/mL). Moreover, the inhibition result in assay [2] is “Active”. In addition, the outcome in the assay with Nucleic Acid was inactive.

As to `COc1cc([C@@H]2c3cc4c(cc3[C@@H](O[C@@H]3O[C@@H]5CO[C@@H](C)O[C@H]5[C@H](O)[C@H]3O)[C@H]3COC(=O)[C@H]23)OCO4)cc(OC)c1O`, in assay [1], the inhibition entry was “inactive”. The inhibition entry in assay [3] was “Active”. Further, the result in the assay with Nucleic Acid was inactive.

Regarding `C[C@H]1CC2=C(C(=O)c3c(O)cccc3C2=O)[C@@H](C)O1`, the inhibition result in assay [1] is “inactive”. The MIC entry in the assay with Saccharomyces cerevisiae is “Active”. Also, the inhibition result in assay [2] was “Active”. For the same compound, the result in the assay on Nucleic Acid was inactive.

Consider `COc1ccc2c(c1)C(=O)C1=C(C[C@H](CC(=O)O)O[C@@H]1C)C2=O` (racemic), for which, in assay [1], the inhibition entry is “inactive”. Also, in the assay with Saccharomyces cerevisiae, the MIC entry is “Active”. Further, the inhibition entry in assay [3] and in assay [2] was “Active” each time. In the assay with Nucleic Acid, the outcome was inactive.

For `C[C@H]1O[C@@H](CC(=O)O)CC2=C1C(=O)c1ccccc1C2=O`, the inhibition entry in assay [1] is “inactive”. The MIC50 in the assay on Saccharomyces cerevisiae worked out at 5 µM (≈ 1.43 µg/mL). The inhibition result in assay [2] was “Active”. Further, in the assay with Nucleic Acid, the result was inactive.

Turning to `COc1cc(OC)c2c(c1)C(=O)C1=C(CO[C@@H](C)C1)C2=O`, in assay [1], the inhibition result was “inactive”. In addition, the inhibition result in assay [3] and in assay [2] was “Active” each time. Moreover, the outcome with Nucleic Acid was inactive.

Regarding `C[C@H]1CC2=C(C(=O)c3c(O)cc(O)cc3C2=O)[C@H](O)O1`, the inhibition entry in assay [1] and in assay [3] was “inactive” throughout. For the same compound, the MIC entry in the assay with Saccharomyces cerevisiae is “inactive”. For the same compound, the inhibition result in assay [2] was “Active”. The result with Nucleic Acid was inactive.

Take `Cc1c2ccncc2c(C)c2c1[nH]c1ccccc12`: in assay [1], the inhibition entry is “inactive”. Besides, in assay [3], the inhibition result was “Active”. The result in the assay with Nucleic Acid was Active.

`C[C@H]1CC2=C(CO1)C(=O)c1c(O)cc(O)cc1C2=O`: the inhibition result in assay [1] was “inactive”. The MIC result with Saccharomyces cerevisiae was “Active”. Moreover, the inhibition result in assay [3] and in assay [2] was “Active” throughout. The outcome in the assay on Nucleic Acid was inactive.

For `COc1cccc2c1C(=O)C1=C(C[C@H](C)O[C@@H]1C)C2=O`, the inhibition result in assay [1] and in assay [3] was “inactive” in each case. In the assay with Saccharomyces cerevisiae, the MIC50 worked out at 80 µM (≈ 21.8 µg/mL). Also, the inhibition entry in assay [2] was “Active”. In the assay with Nucleic Acid, the result was inactive.

As to `COc1cc(OC)c2c(c1)C(=O)C1=C(C2=O)[C@@H](C)O[C@@H](C)C1`, the inhibition entry in assay [1] was “inactive”. In assay [2], the inhibition entry is “Active”. For the same compound, in the assay on Nucleic Acid, the result was inactive.

As to `COc1cc(O)c2c(c1)C(=O)C1=C(CO[C@@H](C)C1)C2=O`, the inhibition result in assay [1] was “inactive”. Moreover, the inhibition result in assay [3] and in assay [2] was “Active” each time. For the same compound, the outcome in the assay on Nucleic Acid was inactive.
